# MC4R ag barr – MC4R agonists recruiting beta-arrestin, primary screen, cell-based, luminescence, agonist arm of biased-ligand search; 360,000 compounds, 0.98% hits; activation, % at 8.9 µM; AID 540308, 2011; Melanocortin receptor 4 (Homo sapiens), P32245; U2OS MC4R beta-arrestin complementation; percent of melanotan II response, DMSO zero;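 active = activation above a per-plate cutoff, the mean activation of sample wells on that plate plus 3 SD, cut at about 8% in these data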
# TAAR1 antag – human TAAR1 antagonists, primary screen, Fluo-8 calcium fluorescence, CHO RD-HGA16 cells. Trace amine-associated receptor 1 (Homo sapiens), Q96RJ0. antagonist. 360,000 compounds, 1.5% hits. inhibition, % at 3 µM;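 active = inhibition above a per-plate cutoff, the mean inhibition of test compounds on that plate plus 3 SD, cut at about 49% in these data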;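 note: 0% = DMSO plus EC80 beta-PEA response and 100% = DMSO alone without agonist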
#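 System: CHO RD-HGA16 cells bearing hTAAR1. Reagent: EC80 β-phenethylamine stimulus. Schedule: seeding 17-24 h prior, 75-min 37 °C, 30-min RT dye loading. Signal: Fluo-8 intracellular calcium dye fluorescence, real-time kinetic reads. Read-out: % inhibition from peak post-agonist over basal fluorescence ratio. Benchmarks: vehicle wells and EC80 agonist wells. Replicates: n of 1.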
# B2AR ag – beta2AR agonists driving receptor internalization, primary screen, cell-based, FAP fluorogen, flow cytometry | Beta-2 adrenergic receptor (Homo sapiens), P07550 | Am2.2-beta2AR cells | response, % (test concentration not listed) | 340,000 compounds, 0.43% hits | AID 504454, 2011;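 active = response above a set limit, near 3 SD of response in nonfluorescent compounds, cut at about 42% in these data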
# Target sequence (P07550 whole entry, looked up): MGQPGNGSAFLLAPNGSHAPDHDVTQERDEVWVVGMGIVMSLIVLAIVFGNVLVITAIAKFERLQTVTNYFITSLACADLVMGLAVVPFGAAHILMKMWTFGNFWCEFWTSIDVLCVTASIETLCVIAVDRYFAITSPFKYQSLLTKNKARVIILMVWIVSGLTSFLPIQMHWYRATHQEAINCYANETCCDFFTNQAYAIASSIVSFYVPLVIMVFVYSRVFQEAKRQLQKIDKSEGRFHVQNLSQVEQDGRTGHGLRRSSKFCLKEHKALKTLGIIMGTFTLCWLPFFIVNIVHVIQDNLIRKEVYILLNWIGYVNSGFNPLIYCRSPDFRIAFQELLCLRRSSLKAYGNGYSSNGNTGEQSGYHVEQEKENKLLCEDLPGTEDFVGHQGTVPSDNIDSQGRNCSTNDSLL
# HTR2A ag – mouse Htr2a agonists via beta-arrestin recruitment, primary screen, cell-based, luminescence; 5-hydroxytryptamine receptor 2A (Mus musculus), P35363; CHO-K1 mHTR2A beta-arrestin complementation; percent of 30 µM serotonin response; activation, % at 7.6 µM; 360,000 compounds, 0.66% hits; AID 624169, 2012;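 active = activation above a run cutoff, the mean activation of all tested compounds plus 3 SD, cut at about 14% in these data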;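 note: 0% = plate median of compound wells and 100% = 30 µM serotonin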
# MC4R antagonist – MC4R antagonists of cAMP signaling, primary screen, cell-based, TR-FRET, antagonist arm of biased-ligand search. Melanocortin receptor 4 (Homo sapiens), P32245. MC4R-expressing cells, MTII-stimulated cAMP, LANCE TR-FRET. inhibition, % at 6.5 µM. 360,000 compounds, 0.48% hits;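 active = inhibition above its plate's cutoff, the mean of tested wells on that plate plus 3 SD, cut at about 29% in these data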;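 note: 0% = Melanotan II alone and 100% = Melanotan II plus saturating MCL0020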
#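 Assay system: U2OS-MC4R stable cell line; Also added: Melanotan II; Technique: Eu-cAMP/anti-cAMP TR-FRET, emission 671 nm; Times: 30-min compound, 1-h challenge, 1-h detection, room temperature.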
# TAAR1 ag – human TAAR1 agonists, primary screen, Fluo-8 calcium fluorescence, CHO RD-HGA16 cells. 360,000 compounds, 0.99% hits. AID 624467, 2012. activation, % at 3 µM. vehicle wells 0%, saturating PEA agonist 100%. Trace amine-associated receptor 1 (Homo sapiens), Q96RJ0;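 active = activation above the mean activation of all test compounds in the run plus 3 SD, cut at about 38% in these data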
#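 Benchmarks: low control DMSO, high control PEA (EC100); System: CHO RD-HGA16 cells carrying human TAAR1 plus Gα16; Detection: Fluo-8 fluorescence, 5 s baseline then 140 s kinetic read; Schedule: 17-24 h plating, Fluo-8 75 min 37 °C, 30 min RT; Read-out basis: % activation from peak over basal fluorescence ratio, DMSO-to-PEA scaled.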
# TAAR1 ag conf – human TAAR1 agonists, retest of hits, confirmation, Fluo-8 calcium fluorescence, CHO RD-HGA16 cells | shares compounds with TAAR1 ag | scaled: DMSO 0%, maximal phenethylamine 100% | activation, % at 3 µM | 2,400 compounds, 82% hits | AID 651783, 2012;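 active = activation above a cutoff set at the run's mean compound activation plus 3 SD, cut at about 39% in these data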
# Ga16 ag counter – nonselective calcium mobilization agonists, CHO-Ga16 cells, counter-screen for hTAAR1 agonist project, cell-based, fluorescence, CHO-Ga16 parental line. shares compounds with TAAR1 ag. Fluo-8 calcium fluorescence; normalized to maximal ATP response, DMSO zero. activation, % at 3 µM. 2,400 compounds, 50% hits. AID 651787, 2012;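 active = activation above the run cutoff, the mean activation over all tested wells plus 3 SD, cut at about 12% in these data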;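 note: 0% = DMSO wells and 100% = maximal ATP response on the peak over basal ratio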
# TAAR1 desensitize – TAAR1 desensitization by agonist hits, confirmation, counter-screen for TAAR1 agonist project, cell-based, fluorescence, tachyphylaxis. shares compounds with TAAR1 ag. CHO RD-HGA16 hTAAR1, Fluo-8 calcium, beta-PEA response inhibition. inhibition, % at 3 µM. 2,400 compounds, 46% hits. AID 651951, 2012;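 active = inhibition above the run cutoff, the mean inhibition of all test compounds plus 3 SD, cut at about 49% in these data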;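 note: beta-PEA stimulus applied at its EC80; loss of beta-PEA calcium signal after compound pretreatment read as receptor desensitization; 0% = DMSO with beta-PEA at EC80 and 100% = DMSO alone without agonist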
# Ga16 nonsel ant – inhibition of ATP-evoked calcium response in CHO-Ga16 cells, counter-screen for TAAR1 agonist project, cell-based, fluorescence. shares compounds with TAAR1 ag. CHO-Ga16 ATP-induced calcium, Fluo-8 fluorescence. inhibition, % at 3 µM. 2,400 compounds, 39% hits. AID 651952, 2012;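 active = inhibition above the plate's mean compound inhibition plus 3 SD, computed per plate, cut at about 22% in these data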;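 note: 0% = EC80 ATP with DMSO and 100% = DMSO wells without ATP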
# * marks the source's active call; other numbers are inactive results; · = no result shown. Hits are enriched below; roughly 4.3% of the tested compounds scored in any of these assays.
SMILES,MC4R ag barr,TAAR1 antag,B2AR ag,HTR2A ag,MC4R antagonist,TAAR1 ag,TAAR1 ag conf,Ga16 ag counter,TAAR1 desensitize,Ga16 nonsel ant
CN1C(=O)[C@@]2(C3=C(CCCC3=O)OC3=C2C(=O)CC(C)(C)C3)c2ccccc21,·,-18,·,·,·,0,·,·,·,·
O=C(NN1C(=O)C2C(c3ccccc3)C=CC(c3ccccc3)C2C1=O)c1ccccc1 (configuration not stated),0,68*,6,-2,-1,70*,13,13*,37,29*
O=C(NCC(c1ccco1)N1CCc2ccccc2C1)C(=O)Nc1ccc(F)cc1F (configuration not stated),1,14,0,1,17,58*,41*,5,10,16
CC(O)(c1ccc(F)c(F)c1)c1nc(-c2ccc(S(C)(=O)=O)cc2)cs1 (configuration not stated),-2,23,·,-1,-1,3,·,·,·,·
CC(=O)Nc1ccc(NC(=O)C(=O)NCC(c2ccco2)N2CCc3ccccc3C2)cc1 (configuration not stated),0,16,1,-6,1,78*,93*,4,36,7
Cc1ccc2occ(/C=N/NC(=O)c3ccncc3)c(=O)c2c1,-1,1,6,-5,-8,1,·,·,·,·
O=C(NCCCN1CCCC1=O)c1ccc2c(=O)n(-c3ccccc3F)c(=S)[nH]c2c1,0,-14,-6,-3,15,1,·,·,·,·
N#Cc1c(NCCN)nc(-c2ccccc2)c2c1CCCC2,-2,-28,17,-7,-3,54*,38*,5,9,8
CCn1cc(C(=O)N2CCCC(C(=O)c3cccc(C(F)(F)F)c3)C2)cn1 (configuration not stated),-1,-2,·,0,5,0,·,·,·,·
CC(C)(C)n1nc(C2CC2)c(Br)c1NC(=O)c1ccccc1Cl,·,-22,·,·,·,4,·,·,·,·
CC(C)(c1ccccc1)c1ccc(OCCCN2CCNCC2)cc1,-1,3,41,-5,5,50*,37,11,14,12
CC(=O)Nc1ccc(NC(=O)Nc2ccccc2)cc1,-1,·,14,-1,4,·,·,6,·,13
Cc1ccc(C)c(NS(=O)(=O)c2ccc3oc(=O)ccc3c2)c1,-1,-6,-9,-2,7,4,·,·,·,·
O=C(CSc1nc2ccccc2s1)Nc1ccc(Cl)c(C(=O)O)c1,1,-3,-7,0,1,12,·,·,·,·
COc1ccc(Cl)cc1C(=O)NNC(=S)NC(=O)c1cc(-c2ccccc2)nc2ccccc12,-3,75*,-5,10,1,104*,114*,96*,102*,87*
O=C1/C(=C\c2cccc(O)c2O)SC(=S)N1Cc1ccccc1,4,-17,-57,8,0,50*,21,18*,22,29*
NCc1c(O)ccc2ccccc12,·,·,·,·,·,·,·,2,·,7
COc1ccc(/C=C/CN2CCC(C(=O)NC(c3ccc(F)cc3)c3ccc4ccccc4n3)CC2)cc1 (configuration not stated),2,32,·,-6,7,47*,40*,23*,28,26*
CCOC(=O)C(NCCc1ccccc1F)(NC(C)=O)C(F)(F)F (configuration not stated),0,51*,1,-1,10,72*,101*,1,88*,0
CCOC(=O)[C@]12CCC=C1N(Cc1ccccc1)C(=O)[C@H](CC(=O)NCCc1ccccc1OC)C2,·,52*,·,-3,·,70*,91*,0,75*,-7
Cc1cnn(C(=S)NCCc2ccccc2)c1,2,32,-2,6,12,48*,30,5,25,18
O=C(NC1CCCc2ccccc21)c1cccc(S(=O)(=O)N2CCN(c3ccccc3)CC2)c1 (configuration not stated),-2,-5,0,-1,2,47*,30,11,26,21*
C#CCOC(=O)CCC(=O)NCCc1ccccc1,-1,77*,-4,-2,-1,63*,84*,4,97*,11
Cc1cc(C2=NNC(=NCCc3ccccc3)SC2)c(C)n1CC1CCCO1 (configuration not stated),-2,68*,-10,-6,-8,83*,85*,4,57*,20
O=C(CN1C(=O)CSc2ccc(S(=O)(=O)N3CCOCC3)cc21)N1CCCCC1,-2,-5,4,0,-5,2,·,·,·,·
C=C(C)COC(=O)C1CC2OC2CC1C(=O)OCC(=C)C (configuration not stated),0,-1,4,-2,-6,2,·,·,·,·
CC(=O)Nc1ccc(S(=O)(=O)NCC2CCN(C(=O)C(=O)c3cccs3)CC2)cc1,·,-7,·,·,·,4,·,·,·,·
Cc1ccc(C)c(Oc2ncnc(N)c2[N+](=O)[O-])c1,-1,-3,-10,0,0,4,·,·,·,·
CN=C(NC1CCCCC1)c1ccc([N+](=O)[O-])cc1,0,-1,-4,-5,9,3,·,·,·,·
CCCCCCCCN1C(=O)[C@H](CC(=O)NCCc2ccccc2OC)C[C@@]2(C(=O)OC)CC(C)(C)CC=C12,·,-40,·,0,·,44*,60*,3,24,13

# Compound activity (PubChem BioAssay)
